For test [1], the target named is Platelet-derived growth factor receptor alpha (Homo sapiens) (UniProt P16234). Nature of the test: Inhibition of human PDGFRalpha assessed as remaining enzyme activity at 10 uM; values are per cent of control.
For test [2], the target named is T1, Aurora kinase A (Homo sapiens) (UniProt O14965).
T1 sequence (whole entry): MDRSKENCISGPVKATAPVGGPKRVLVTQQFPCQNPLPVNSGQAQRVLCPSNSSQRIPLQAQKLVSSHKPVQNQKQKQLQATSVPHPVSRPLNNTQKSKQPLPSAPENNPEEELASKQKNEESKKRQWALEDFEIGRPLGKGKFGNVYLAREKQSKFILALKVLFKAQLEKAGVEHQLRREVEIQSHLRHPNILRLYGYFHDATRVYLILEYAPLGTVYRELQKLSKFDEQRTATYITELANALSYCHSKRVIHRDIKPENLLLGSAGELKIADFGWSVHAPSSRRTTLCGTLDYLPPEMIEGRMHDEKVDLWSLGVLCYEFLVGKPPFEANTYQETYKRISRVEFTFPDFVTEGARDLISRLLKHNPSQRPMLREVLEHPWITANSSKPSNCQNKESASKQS
As to the kind of experiment: Inhibition of human Aurora A assessed as remaining enzyme activity at 10 uM; values are per cent of control.

Test [3] deals with HT-29. Nature of the test: Growth inhibition of human HT-29 cells after 2 days by MTT assay. The class given is functional. The settings on record: HT-29, 48 h. The essentials: (§1)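 HT-29 and DU-145 cells seeded at 5 × 10⁴ cells/mL; serial concentrations added in duplicate; 37 °C, 5% CO₂, two days. MTT dye (Cell Titer96) for up to 4 h at 37 °C, then solubilization/stop mix overnight at room temperature; OD at 570 nm. GI₅₀ = concentration giving 50% growth inhibition; mean ± SEM of three or more experiments; doxorubicin as internal standard.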

Test [4] deals with Epidermal growth factor receptor (Homo sapiens) (UniProt P00533). As to the kind of experiment: Inhibition of human EGFR assessed as remaining enzyme activity at 10 uM; values are per cent of control.
Epidermal growth factor receptor (Homo sapiens), sequence (P00533 whole entry): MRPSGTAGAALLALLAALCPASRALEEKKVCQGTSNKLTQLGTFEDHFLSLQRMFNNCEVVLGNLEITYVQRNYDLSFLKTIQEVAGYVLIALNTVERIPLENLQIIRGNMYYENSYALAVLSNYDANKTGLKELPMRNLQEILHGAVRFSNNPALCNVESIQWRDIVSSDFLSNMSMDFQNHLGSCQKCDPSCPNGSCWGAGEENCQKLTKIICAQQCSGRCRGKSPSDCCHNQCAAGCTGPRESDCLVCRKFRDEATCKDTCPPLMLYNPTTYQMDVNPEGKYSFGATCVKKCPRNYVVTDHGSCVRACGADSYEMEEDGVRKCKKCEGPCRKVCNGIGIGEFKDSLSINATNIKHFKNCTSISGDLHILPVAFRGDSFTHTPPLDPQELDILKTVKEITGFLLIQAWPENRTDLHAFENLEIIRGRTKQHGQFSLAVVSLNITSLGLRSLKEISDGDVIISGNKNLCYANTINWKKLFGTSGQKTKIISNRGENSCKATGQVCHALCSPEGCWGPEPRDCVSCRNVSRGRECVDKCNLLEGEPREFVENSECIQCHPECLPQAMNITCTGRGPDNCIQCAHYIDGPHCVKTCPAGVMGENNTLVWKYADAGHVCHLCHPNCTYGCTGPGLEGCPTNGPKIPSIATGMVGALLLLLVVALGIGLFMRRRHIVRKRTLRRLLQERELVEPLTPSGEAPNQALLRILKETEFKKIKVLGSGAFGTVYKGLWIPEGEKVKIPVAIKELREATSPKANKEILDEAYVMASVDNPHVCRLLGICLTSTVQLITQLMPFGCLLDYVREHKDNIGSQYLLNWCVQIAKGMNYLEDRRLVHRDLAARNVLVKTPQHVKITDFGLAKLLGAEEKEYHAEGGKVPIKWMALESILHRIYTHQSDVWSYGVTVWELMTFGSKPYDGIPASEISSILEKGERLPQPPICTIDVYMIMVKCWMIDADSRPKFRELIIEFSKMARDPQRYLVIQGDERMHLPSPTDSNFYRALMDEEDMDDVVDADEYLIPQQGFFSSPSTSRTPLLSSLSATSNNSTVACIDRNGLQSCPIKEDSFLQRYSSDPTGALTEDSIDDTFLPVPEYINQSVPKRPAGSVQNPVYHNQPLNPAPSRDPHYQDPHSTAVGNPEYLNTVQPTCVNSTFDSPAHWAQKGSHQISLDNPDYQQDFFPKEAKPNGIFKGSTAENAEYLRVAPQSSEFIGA
Test [5] relates to HT-29. Nature of the test: Cytotoxicity against human HT-29 cells at 100 uM after 2 days by sulforhodamine B assay. The class given is functional. The settings on record: HT-29, 48 h. The essentials:
(§2)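 Five human cancer lines (HT-29, DU-145, A-549, SK-MEL-2, SK-OV-3) seeded at 3–7 × 10³ cells/well; compounds at 100 µM added in duplicate; 37 °C, 5% CO₂, two days. Fixed with formalin, SRB stained, washed with 1% acetic acid, dye solubilized in 10 mM unbuffered Tris base; OD at 520 nm. Read-out is % inhibition.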
(In general: The SRB assay estimates cell density from bound dye.)

The target of test [6] is Glycogen synthase kinase-3 beta (Homo sapiens) (UniProt P49841). As to the kind of experiment: Inhibition of human GSK3-beta assessed as remaining enzyme activity at 10 uM; values are per cent of control.
Glycogen synthase kinase-3 beta (Homo sapiens), sequence (P49841 whole entry, looked up): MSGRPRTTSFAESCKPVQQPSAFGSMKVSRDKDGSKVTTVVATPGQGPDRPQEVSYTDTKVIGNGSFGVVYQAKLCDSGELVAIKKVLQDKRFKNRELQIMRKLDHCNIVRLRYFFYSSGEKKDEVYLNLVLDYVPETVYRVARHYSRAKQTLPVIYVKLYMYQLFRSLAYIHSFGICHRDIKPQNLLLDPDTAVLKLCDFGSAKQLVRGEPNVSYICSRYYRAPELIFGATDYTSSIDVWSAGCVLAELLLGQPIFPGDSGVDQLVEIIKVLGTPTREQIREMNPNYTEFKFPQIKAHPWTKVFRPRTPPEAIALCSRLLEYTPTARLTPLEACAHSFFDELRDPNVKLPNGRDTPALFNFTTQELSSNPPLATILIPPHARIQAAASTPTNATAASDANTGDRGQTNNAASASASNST
For test [7], the system named is DU-145. Nature of the test: Growth inhibition of human DU145 cells after 2 days by MTT assay. The class given is functional. The settings on record: DU-145, 48 h. A digest of the protocol:
as §1
For orientation: Tetrazolium assays rely on reduction of a dye to a coloured formazan, in cell work by metabolically active cells.

Test [8] addresses Glycogen synthase kinase-3 beta (Homo sapiens) (UniProt P49841). As to the kind of experiment: Inhibition of human GSK3-beta at 10 uM.
Test [9] deals with DU-145. Nature of the test: Cytotoxicity against human DU145 cells at 100 uM after 2 days by sulforhodamine B assay. The test is classed as functional. The settings on record: DU-145, 48 h. A digest of the protocol: as §2
Test [10] concerns the target T1, Aurora kinase A (Homo sapiens). As to the kind of experiment: Inhibition of human Aurora A at 10 uM.

Platelet-derived growth factor receptor alpha (Homo sapiens), sequence (P16234 whole entry): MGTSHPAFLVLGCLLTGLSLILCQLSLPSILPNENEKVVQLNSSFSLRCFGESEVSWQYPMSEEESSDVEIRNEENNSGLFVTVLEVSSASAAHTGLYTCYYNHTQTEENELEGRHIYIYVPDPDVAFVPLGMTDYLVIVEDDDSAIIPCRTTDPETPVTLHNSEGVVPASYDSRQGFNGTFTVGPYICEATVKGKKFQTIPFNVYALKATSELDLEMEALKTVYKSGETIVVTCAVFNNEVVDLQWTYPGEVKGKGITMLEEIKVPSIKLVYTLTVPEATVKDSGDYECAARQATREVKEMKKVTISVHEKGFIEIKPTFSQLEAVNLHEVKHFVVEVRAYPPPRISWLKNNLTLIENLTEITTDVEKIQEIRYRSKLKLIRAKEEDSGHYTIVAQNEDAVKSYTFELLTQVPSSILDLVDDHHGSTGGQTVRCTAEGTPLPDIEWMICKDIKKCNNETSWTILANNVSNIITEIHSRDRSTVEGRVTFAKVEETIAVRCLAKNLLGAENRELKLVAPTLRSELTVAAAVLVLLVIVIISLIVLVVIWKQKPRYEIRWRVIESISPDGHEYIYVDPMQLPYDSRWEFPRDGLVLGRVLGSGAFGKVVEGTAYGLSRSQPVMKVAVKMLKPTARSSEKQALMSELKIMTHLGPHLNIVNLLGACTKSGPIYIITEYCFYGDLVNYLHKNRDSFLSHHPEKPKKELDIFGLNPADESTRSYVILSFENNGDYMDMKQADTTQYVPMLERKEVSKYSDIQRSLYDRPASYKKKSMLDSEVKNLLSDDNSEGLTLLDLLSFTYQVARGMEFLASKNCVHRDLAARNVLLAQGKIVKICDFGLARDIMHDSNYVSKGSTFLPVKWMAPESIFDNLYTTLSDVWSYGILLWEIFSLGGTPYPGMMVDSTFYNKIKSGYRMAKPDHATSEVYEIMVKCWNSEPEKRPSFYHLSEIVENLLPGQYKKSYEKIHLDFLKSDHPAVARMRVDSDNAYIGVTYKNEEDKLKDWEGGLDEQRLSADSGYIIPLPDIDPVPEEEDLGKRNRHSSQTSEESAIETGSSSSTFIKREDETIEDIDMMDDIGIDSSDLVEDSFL

For the molecule `CCCCCc1nc2c(-c3ccc(Cl)cc3)n[nH]c2c(=O)n1NC(=O)c1ccccc1`, the residual activity in test [1] came to 99%; in test [2] it was 9%; in [4] it was 76%; in [6], 8%. The concentration for 50% growth inhibition (GI50) turned out to be 2.26 µM in test [3] and 22.1 µM in test [7]. The inhibition at 100 µM was determined as 90.1% in test [5] and 88.7% in test [9]. In addition, the inhibition in [8] came out at 92%; in [10] it was 91%.

As for `CCCCc1nc2c(-c3ccc(Cl)cc3)n[nH]c2c(=O)n1NC(=O)c1ccccc1`, the residual activity in test [1] amounted to 105%; in test [2] it was 16%; in [4] it was 86%; in test [6], 11%. Further, the GI50 turned out to be 0.71 µM in test [3] and 29.1 µM in test [7]. For the same molecule, the inhibition at 100 µM was 89.5% in test [5] and 93% in test [9]. Further, the figures for the inhibition in test [8] and in test [10] were 89% and 84%, respectively.

On to `Cc1cccc(C(=O)Nn2c(CC3CCCCC3)nc3c(-c4ccc(Cl)cc4)n[nH]c3c2=O)c1`, for which the residual activity came to 95% in test [1], 18% in [2], 85% in test [4] and 11% in test [6]. Further, the results for the GI50 in [3] and in test [7] were 0.44 µM and 1.07 µM, respectively. Moreover, the inhibition at 100 µM was found to be 88.7% in test [5] and 85.9% in test [9]. Further, the inhibition in [8] was found to be 89%; in test [10], 82%.

For `O=C(Cc1ccccc1)Nn1c(CC2CCCCC2)nc2c(-c3ccc(Cl)cc3)n[nH]c2c1=O`, the residual activity in test [1] was 77%; in [2], 26%; in [4], 113%; in [6] it was 11%. For the same molecule, the values for the GI50 in [3] and in test [7] were 6.39 µM and 15.1 µM, respectively. Further, the inhibition at 100 µM was determined as 85.5% in test [5] and 79.8% in [9]. For the same molecule, the inhibition in test [8] is 89%; in test [10] it was 74%.

With `CCCCCc1nc2c(-c3ccc(Cl)cc3)n[nH]c2c(=O)n1NC(=O)c1cccc(C)c1`, the residual activity is 92% in test [1], 7% in test [2], 82% in test [4] and 6% in [6]. In addition, the 50% growth inhibitory concentration (GI50) in test [3] is 5.37 µM; in test [7], 12.9 µM. For the same molecule, the results for the inhibition at 100 µM in [5] and in [9] were 90.5% and 88.8%, respectively. Moreover, the inhibition turned out to be 94% in [8] and 93% in test [10].

As a reminder, the residual activity is the signal under treatment as a percentage of the control signal. As usually defined, the GI50 is the concentration at which growth is held to half of that of the control. A word on the inhibition: it is how much of the control response was suppressed. A lower inhibition goes with a weak effect.

Source of the values: ChEMBL document CHEMBL1154962, “Novel 6-N-arylcarboxamidopyrazolo[4,3-d]pyrimidin-7-one derivatives as potential anti-cancer agents” (2010).
